Bioassay records from PubChem.
GRK2 aptamer HTS: human GRK2 inhibition via aptamer displacement. P25098. bead flow cytometry, FAM-aptamer displacement from GRK2. inhibition of aptamer binding, % at 10 µM. 0.59% of 330,000 active. AID 488847;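 active = inhibition of aptamer binding above 40%, roughly 3 SD of noise, on plates passing a quality check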;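 also: median bead fluorescence of bound FAM aptamer so fluorescent compounds give negative values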
DNMT1 block: DNMT1 (human) enzyme inhibition; P26358; DNMT1 molecular beacon, Hinp1I cleavage, fluorescence; inhibition (reported as % activation of signal), % at 10 µM; 0.83% of 360,000 active; in the data active = inhibition above about 50%
SUMO1 PPI mod: alters human SUMO1 binding to SIM partners | P63165 | SUMO1 binding to a labelled peptide, TR-FRET, 1 h | inhibition, % at 20 µM | 0.33% of 360,000 active; in the data active = inhibition above about 37%
STEP inh: blocks human striatal-enriched tyrosine phosphatase; recombinant STEP, OMFP fluorogenic substrate, fluorescence; inhibition, % at 20 µM; 0.25% of 360,000 active;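 active = inhibition at 20 µM, scaled per plate between control wells, above about 37%, limit read from the data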;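 also: 0% = DMSO with enzyme and substrate and 100% = substrate only without enzyme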
Target sequence (P54829 whole entry, looked up): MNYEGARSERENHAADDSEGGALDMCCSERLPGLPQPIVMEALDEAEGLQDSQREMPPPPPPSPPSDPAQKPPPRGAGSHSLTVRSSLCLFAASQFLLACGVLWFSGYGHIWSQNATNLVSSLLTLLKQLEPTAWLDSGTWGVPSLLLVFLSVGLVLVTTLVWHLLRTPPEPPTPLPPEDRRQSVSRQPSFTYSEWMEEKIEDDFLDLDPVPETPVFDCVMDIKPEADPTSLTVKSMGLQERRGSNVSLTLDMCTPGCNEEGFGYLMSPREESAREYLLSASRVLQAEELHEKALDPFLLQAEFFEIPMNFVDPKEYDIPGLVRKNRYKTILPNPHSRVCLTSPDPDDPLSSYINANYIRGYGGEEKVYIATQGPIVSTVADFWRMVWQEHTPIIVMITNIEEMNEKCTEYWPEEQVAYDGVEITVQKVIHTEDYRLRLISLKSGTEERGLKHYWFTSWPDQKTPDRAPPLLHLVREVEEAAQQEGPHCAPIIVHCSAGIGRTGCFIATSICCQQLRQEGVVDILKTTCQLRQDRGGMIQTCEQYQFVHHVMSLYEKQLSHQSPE
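Assay system: isolated STEP enzyme / Timing: 20 min at room temperature, dark / Doses: 20 µM, 1% DMSO / Technique: fluorescence intensity, excitation 480 nm, emission 540 nm / Reagent: fluorogenic phosphatase substrate OMFP at 25 µM final / Measure: percent inhibition scaled to no-enzyme and uninhibited-enzyme controls, plate-pattern corrected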
LMPTP block: blocks human LMPTP phosphatase | 0.22% of 360,000 active | recombinant LMPTP-A, OMFP fluorogenic substrate, fluorescence intensity | inhibition, % at 20 µM | P24666;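 active = compounds that cut the enzyme signal by at least half of the control window in the single-dose screen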;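 also: plate controls were DMSO wells with enzyme plus substrate for no effect and substrate without enzyme for full effect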
Target sequence (P24666 whole entry, looked up): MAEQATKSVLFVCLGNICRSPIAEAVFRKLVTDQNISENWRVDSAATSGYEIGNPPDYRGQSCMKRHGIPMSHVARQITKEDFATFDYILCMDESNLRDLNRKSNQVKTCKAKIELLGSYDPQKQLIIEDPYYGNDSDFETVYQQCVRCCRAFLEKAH
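Assay system: LMPTP-A phosphatase enzyme | Input: 0.625 nM enzyme | Also added: Fluorogenic phosphatase substrate OMFP at 400 µM final | Compound dosing: One test concentration per compound, 20 µM, with 3% DMSO overall | Schedule: 50 min enzyme reaction at room temperature, protected from light | Signal: Fluorescence intensity | Benchmarks: no-enzyme and uninhibited controls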
Scp1 inh: blocks human Scp-1 phosphatase activity | inhibition, % at 20 µM | 0.88% of 340,000 active | Recombinant Scp1, phosphopeptide, malachite green phosphate absorbance | Q9GZU7;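 active = inhibition above about 50% at 20 µM, limit read from the data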;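 also: plate controls were DMSO wells with enzyme for no effect and wells lacking enzyme for full effect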
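System: SCP-1 catalytic domain; Reagent: Phospho 17-mer peptide substrate; Doses: one concentration, 20 µM, with 1.0% DMSO; Incubation: 45 min room-temperature reaction, 5 min colour, 30 min stabiliser; Signal: Phosphate-binding colour reagent, absorbance read at 630 nm.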
Scp-1 conf: confirmation of human Scp-1 phosphatase inhibitors. 61% of 2,500 active. shares compounds with Scp1 inh. recombinant SCP-1 catalytic domain, phosphate release, malachite green absorbance. AID 540281. inhibition, % at 20 µM;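 also: plate controls were DMSO with enzyme for no effect and buffer wells lacking enzyme for full effect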
Scp-1 MG ctr: interferes with malachite green readout, flagging false Scp-1 hits; shares compounds with Scp1 inh; Colorimetric interference counterscreen, malachite green absorbance 630 nm; apparent inhibition (interference), % at 20 µM; 2,500 tested, under 10 active; AID 540313;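 also: compounds added after enzyme reaction finished so only phosphate colour detection is probed; plate controls were DMSO wells with completed Scp-1 reaction for no effect and substrate wells lacking enzyme for full effect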
Scp1 DSF: binds human Scp-1, shifting its melting temperature. shares compounds with Scp1 inh. Recombinant SCP1, Sypro Orange thermal shift Tm. thermal shift relative to vanadate control, % at 40 µM. 25% of 1,500 active. AID 540329;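 active = substances whose mean melting-temperature shift, as a percentage of the reference inhibitor's shift, reaches about 5.3%, limit read from the data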;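 also: 0% = Tm of DMSO wells and 100% = Tm with sodium orthovanadate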
DNMT1 interf DR: shows spectral interference in the DNMT1 beacon assay; 200 tested, under 10 active; molecular beacon fluorescence, spectral interference counter-screen; shares compounds with DNMT1 block; AID 602382; IC50, µM; call rule not given here
DNMT1 inh conf: DNMT1 inhibition confirmation, single concentration. shares compounds with DNMT1 block. DNMT1 molecular beacon HinP1I cleavage, fluorescence. inhibition, % at 10 µM. 8% of 2,300 active. AID 602385;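 active = average inhibition of at least 30% in the single-concentration confirmation test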
Beacon interf: beacon fluorescence artifact counter-screen; shares compounds with DNMT1 block; DNMT1 molecular beacon spectral interference counterscreen, fluorescence 485/520; activation (fluorescence interference), % at 10 µM; 1% of 2,300 active;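 active = activation of at least 30% at 10 µM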;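 also: DNMT1 catalytic domain with a HinP1I cleavage step and a FAM/dabcyl DNA beacon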
An asterisk follows results filed as active; nt = not tested or not shown. Compounds with a hit are over-represented: about 2.1% of the library has one in this group of screens.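 The calls were made as follows, unless noted: active = inhibition of at least 30% at 20 µM; inactive = the rest.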

SMILES | GRK2 aptamer HTS | DNMT1 block | SUMO1 PPI mod | STEP inh | LMPTP block | Scp1 inh | Scp-1 conf | Scp-1 MG ctr | Scp1 DSF | DNMT1 inh conf | Beacon interf | others
S=c1[nH]nc(-c2cc(-c3ccco3)[nH]n2)n1-c1ccccc1Cl | 0 | 73* | 34 | 5 | 1 | 75* | 31* | -18 | 11* | 9 | 9
Cc1cc2oc(C(=O)NCCc3ccc(S(N)(=O)=O)cc3)c(C)c2cc1C | 2 | 79* | 3 | 8 | 50* | 85* | 71* | -16 | -11 | 3 | 2
O=C(/C=C/c1ccc2c(c1)OCO2)Nc1nc2ccccc2s1 | 1 | 39 | -1 | 1 | 1 | -4 | nt | nt | nt | nt | nt
O=C(Cn1cnc2c(nnn2Cc2ccc(F)cc2)c1=O)NCc1ccccc1 | 0 | 2 | 4 | -5 | -1 | 9 | nt | nt | nt | nt | nt
NC(=O)N/N=C/c1ccc([N+](=O)[O-])o1 | 5 | -6 | -30 | 2 | -1 | 4 | nt | nt | nt | nt | nt
Cc1c(NC(=O)c2cc(S(=O)(=O)N3CCCCC3)ccc2Cl)c(=O)n(-c2ccccc2)n1C | 2 | -1 | 1 | -3 | 0 | -4 | nt | nt | nt | nt | nt
Cn1c(SCC(=O)NC(=O)NCc2ccco2)nnc1-c1ccccc1 | 0 | 86* | 9 | 7 | 46 | 92* | 62* | -17 | -13 | 1 | 2
O=C(NCCc1ccccc1)C1CC(=O)N(CCc2ccccc2)C1 (stereo not given) | 1 | -1 | 1 | 2 | -2 | -1 | -2 | -4 | nt | nt | nt
O=C(Cc1cccs1)Nc1ccc(S(=O)(=O)N2CCCCC2)cc1 | 0 | 57* | 2 | 4 | 18 | 89* | 64* | -20 | 6.6* | 8 | 4
O=C(Nc1ccc(O)cc1)c1ccc2c(c1)C(=O)N(Cc1ccco1)C2=O | 0 | 15 | -2 | 3 | 0 | 0 | nt | nt | nt | nt | nt
COc1ccc(C2NCCc3c2[nH]c2ccccc32)cc1COc1ccc(F)cc1 (stereo not given) | 0 | -5 | -3 | 3 | 1 | 12 | nt | nt | nt | nt | nt
CC(C)[C@H](NC(=O)c1ccco1)C(=O)OCc1cc(=O)n2c(n1)sc1ccccc12 | 13 | 84* | 11 | 0 | 21 | 83* | 59* | -14 | 2 | 17 | -1
COc1ccc(NC(=O)c2c3c(nc4ccccc24)CCC3)cc1S(=O)(=O)N1CCOCC1 | 13 | 86* | 9 | 8 | 2 | 81* | 59* | -14 | 11* | 8 | 3
CC(=O)N1CCN(c2ccc(NCc3ccccc3)cc2)CC1 | 1 | -9 | -5 | 4 | -1 | -5 | nt | nt | nt | nt | nt
N#C/C(=C/c1ccc(C(=O)O)cc1)C(=O)Nc1ccccc1 | 3 | -2 | -4 | -3 | -1 | -5 | nt | nt | nt | nt | nt
Cc1ncc([N+](=O)[O-])n1CCOC(=O)c1cc(Cl)cc(Cl)c1N | 4 | 60* | -3 | 3 | 6 | 62* | 68* | -11 | 12* | 4 | 3
Cc1ccc(Cl)cc1N1CCN(C(=O)CN(c2ccccc2)S(=O)(=O)N(C)C)CC1 | 11 | 65* | 6 | 23 | 24 | 68* | 70* | -11 | -11 | 3 | 1
O=C(COC(=O)C1CCN(S(=O)(=O)c2cc([N+](=O)[O-])ccc2Cl)CC1)Nc1ncc(Cl)cc1Cl | 5 | 86* | 11 | 22 | 10 | 68* | 58* | -10 | 14* | 4 | -3
Cc1ccc(-c2nc3s/c(=C\c4ccco4)c(=O)n3n2)cc1 | 2 | 79* | 4 | 5 | 4 | 67* | 49* | -7 | 5 | 5 | -1
CC(CSC(=O)c1ccccc1)C(=O)N1c2ccccc2CC1C(=O)O (stereo not given) | nt | -3 | 8 | -4 | -1 | nt | nt | nt | nt | nt | nt
Cc1ccc(-c2cc(C(=O)NCc3ccco3)c3ccccc3n2)o1 | 0 | 92* | 17 | 8 | 7 | 77* | 71* | -8 | 5 | 4 | 2
CCc1ccc(NC(=O)N(CCCOC(C)C)C2CCN(C(C)=O)CC2)cc1 | 5 | 2 | -1 | 0 | -1 | -3 | nt | nt | nt | nt | nt
O=C(CN1CCN(c2cccc(C(F)(F)F)c2)CC1)Nc1cccc(C(F)(F)F)c1 | 2 | -7 | 0 | -8 | 2 | 9 | nt | nt | nt | nt | nt
COc1cccc(OC)c1C(=O)Nc1sc2c(c1C(N)=O)CCN(Cc1ccccc1)C2 | 0 | -7 | -4 | 1 | -1 | -9 | nt | nt | nt | nt | nt
CN(C)CCn1nnnc1SCC1=C(C(=O)O)N2C(=O)[C@@H](NC(=O)Cc3csc(N)n3)[C@H]2SC1 | 3 | 3 | 12 | -1 | 1 | 14 | nt | nt | nt | nt | nt
SMILES | GRK2 aptamer HTS | DNMT1 block | SUMO1 PPI mod | STEP inh | LMPTP block | Scp1 inh | Scp-1 conf | Scp-1 MG ctr | Scp1 DSF | DNMT1 inh conf | Beacon interf | others
Cc1ccc(C(=O)NN2CC(O)=C(c3nc(-c4cccc([N+](=O)[O-])c4)cs3)C2=N)cc1 | 4 | 80* | 1 | 20 | 13 | 75* | 43* | -7 | 6.1* | 39* | -2 | DNMT1 interf DR=>99
Cc1cc2nc(-c3ccc(F)cc3)c(Cc3cccc(Cl)c3)n2c(C)c1Br | nt | nt | 16 | nt | 2 | nt | nt | nt | nt | nt | nt
O=C1c2cccc3c([N+](=O)[O-])ccc(c23)C(=O)N1c1ccccn1 | 2 | 32 | -21 | -2 | 0 | 0 | nt | nt | nt | nt | nt
O=C1NC(=S)NC1=Cc1ccco1 | nt | 53* | 8 | 9 | 14 | 59* | 54* | -4 | 2 | 5 | 2
Cc1ccccc1CSCC(=O)NC(=O)NCc1ccco1 | 2 | 76* | 6 | 7 | 12 | 56* | 73* | -7 | -15 | 0 | 5
Cc1csc(NC(=O)c2cc(-c3ccco3)nc3ccccc23)n1 | 11 | 96* | 13 | 1 | 28 | 70* | 53* | -15 | 11* | 12 | -2
O=C(NCc1ccccc1)c1cc(C2CCCCN2C(=O)c2cccs2)on1 (stereo not given) | nt | -2 | -4 | -2 | -2 | nt | nt | nt | nt | nt | nt
Cc1cc(/C=N/NC(=O)c2cccc(N(C)C)c2)c(C)n1-c1cc(C(=O)O)cc(C(=O)O)c1 | nt | 81* | 22 | 17 | -1 | 66* | 53* | -14 | 7.5* | 9 | 3
Cc1ccc(NCc2ccccc2O)cc1 | 0 | -2 | 2 | -4 | -1 | -11 | nt | nt | nt | nt | nt
